Laboratory results reported in ChEMBL document CHEMBL4411305, “5-Aminothiophene-2,4-dicarboxamide analogues as hepatitis B virus capsid assembly effectors” (Eur J Med Chem, 2019).
≈ marks a conversion by molar mass, not a printed value. Calls of active or inactive are those of the source.

Assays:
[1] = Protein binding in mouse plasma at 5 uM incubated for 5 hrs by LC-MS/MS-based equilibrium dialysis method; assay type: ADME, cell-free
Method in brief: (§1)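 Equilibrium dialysis in duplicate: compound spiked at 5 μM into normal human or mouse plasma, dialyzed against DPBS 5 h at 37 °C; both chambers sampled and quenched in acetonitrile with internal standard; LC-MS/MS gives percent bound.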

[2] = Half life in mouse plasma at 1 uM by LC-MS/MS analysis; assay type: ADME, cell-free
[3] = Stability in Dulbecco's phosphate buffered saline assessed as parent compound remaining at 1 uM after 24 hrs by LC-MS/MS analysis; assay type: physicochemical; settings: read-out: Stability
Method in brief: (§2)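 Compound, typically 1 μM final, incubated in DPBS at 37 °C in triplicate; samples at 0, 1, 3, 6, 24 h quenched with 3 volumes acetonitrile containing internal standard; parent measured by LC-MS/MS.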

Hepatitis B virus [4] = test: Binding affinity to HBV dimeric capsid protein C150 mutant expressed in Escherichia coli BL21 (DE3) at 20 uM by Sypro orange staining based RT-PCR analysis
[5] = Protein binding in human plasma at 5 uM incubated for 5 hrs by LC-MS/MS-based equilibrium dialysis method; assay type: ADME, cell-free; method in brief: as §1
HepG2 = test: (§3) Cytotoxicity against human HepG2 cells assessed as reduction in cell viability incubated for 2 days prior to compound washout followed by compound redosing and measured after 2 days by XTT assay; assay type: cell-based; settings: hepg2, 48 h
[6] = Intrinsic clearance in mouse liver microsomes assessed as glucuronidation per mg protein at 1 uM in presence of UDPGA by LC-MS/MS analysis; assay type: ADME, Microsome
Method in brief: (§4)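 Glucuronidation: typically 1 μM compound with 0.5 mg/mL microsomal protein, alamethicin 50 μg/mg protein, 1 mM MgCl2, 5 mM UDPGA in 0.1 M potassium phosphate pH 7.4, 37 °C; timed aliquots quenched in acetonitrile; LC-MS/MS gives CLint (μl/min/mg protein); triplicate; 7-hydroxycoumarin positive control.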

[7] = Intrinsic clearance in human liver microsomes assessed as NADPH-dependent metabolism per mg protein at 1 uM in presence of NADPH by LC-MS/MS analysis; assay type: ADME, Microsome
[8] = Intrinsic clearance in human liver microsomes assessed as glucuronidation per mg protein at 1 uM in presence of UDPGA by LC-MS/MS analysis; assay type: ADME, Microsome; method in brief: as §4
[9] = Thermodynamic aqueous solubility in Dulbecco's phosphate buffered saline using solid sample incubated for 72 hrs under shaking condition by LC-MS/MS analysis; assay type: physicochemical; settings: read-out: Therm_solubility
[10] = Half life in human plasma at 1 uM by LC-MS/MS analysis; assay type: ADME, cell-free
[11] = Intrinsic clearance in mouse liver microsomes assessed as NADPH-dependent metabolism per mg protein at 1 uM in presence of NADPH by LC-MS/MS analysis; assay type: ADME, Microsome
Hepatitis B virus [12] = test: Disruption of HBV dimeric capsid protein C150 mutant assembly expressed in Escherichia coli BL21 (DE3) assessed as increase in capsid assembly at 20 uM by Sypro orange staining based RT-PCR analysis
[13] = Apparent permeability from apical to basolateral side in human Caco2 cells measured after 20 to 80 mins by LC-MS/MS analysis; assay type: ADME, cell-based; settings: caco-2
[14] = Oral bioavailability in CD-1 mouse at 10 mg/kg by LC-MS/MS analysis; assay type: ADME, organism-based; settings: in vivo; for F: mouse; for bioavailability: CD-1, mouse
Method in brief: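 Male CD-1 mice (25–35 g), n = 4 per route; typical doses 2 mg/kg IV and 10 mg/kg PO in DPBS with up to 42% 2-hydroxypropyl-β-cyclodextrin; serial saphenous blood to 24 h (8 points); plasma by LC-MS/MS; non-compartmental analysis; F = (AUCpo/AUCiv)×(Doseiv/Dosepo).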

Hepatitis B virus [15] = test: Disruption of HBV dimeric capsid protein C150 mutant assembly expressed in Escherichia coli BL21 (DE3) assessed as increase in capsid aggregation after 1 hr by uranyl acetate staining based transmission electron microscopic analysis
Method in brief: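 Purified C150 dimer (18 μM) in bicarbonate buffer, with compound or 1% DMSO, assembled by adding an equal volume of 100 mM HEPES pH 7.5, 1 M NaCl, 1 h at room temperature. Assemblies adsorbed to glow-discharged carbon-coated copper grids, negatively stained with 2% uranyl acetate and imaged by TEM for aggregates versus DMSO control.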

[16] = Apparent permeability from basolateral to apical side in human Caco2 cells measured after 20 to 80 mins by LC-MS/MS analysis; assay type: ADME, cell-based; settings: caco-2
[17] = as §3; assay type: cell-based; settings: HepG2 cells
Hepatitis B virus [18] = test: Antiviral activity against HBV infected in human HepAD38 cells assessed as reduction in total DNA production incubated for 2 days prior to compound washout followed by compound redosing and measured after 2 days by dot-blot analysis; assay type: functional, organism-based
Method in brief: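 HepAD38 cells seeded at 3 × 10^4/well in tetracycline medium; next day washed twice with PBS and given tet-free complete medium with 2-fold serial dilutions, 1% final DMSO, replaced with fresh compound medium after 2 days. After 2 more days cells lysed (NP-40), DNA alkali-denatured, dot-blotted, probed with DIG-labelled HBV probe; chemiluminescence densitometry, variable-slope fit; mean ± SD of ≥2 experiments.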

[19] = Half life in Dulbecco's phosphate buffered saline at 1 uM by LC-MS/MS analysis; assay type: physicochemical; method in brief: as §2

Row | SMILES | PPB [1] | t1/2 [2] | remaining at 24 h, 1 µM [3] | Activity (Hepatitis B virus [4]) | PPB [5] | CC50 (HepG2) | intrinsic clearance (CLint) [6] | Microsomal intrinsic clearance [7] | intrinsic clearance (CLint) [8] | solubility thermodynamic at 72 h [9] | t1/2 [10] | intrinsic clearance per mg protein [11] | EC50 (Hepatitis B virus [18]) | other results
1 | Cc1c(C(=O)Nc2ccc(F)c(C#N)c2)sc(N)c1C(N)=O | 69% | > 24 h | > 90% | Active | 80% | > 100 µM | 2 µL/min | 2.4 µL/min | 0.1 µL/min | 6.7 µM (≈ 2.13 µg/mL) | > 24 h | 4.2 µL/min | – | –
2 | Cc1cc(NC(=O)c2sc(N)c(C(N)=O)c2C)ccc1F | 82% | > 24 h | > 90% | Active | 91% | > 100 µM | 5.2 µL/min | 14 µL/min | < 0.1 µL/min | 31 µM (≈ 9.53 µg/mL) | > 24 h | 92 µL/min | – | Activity (Hepatitis B virus [12]): Active; Papp [13]: 18.6 ×10⁻⁶ cm/s; F [14]: 11%; Activity (Hepatitis B virus [15]): Active; Papp [16]: 26.9 ×10⁻⁶ cm/s
3 | Cc1cc(NC(=O)c2sc(N)c(C(N)=O)c2C)ccc1Br | – | – | – | Active | – | 107 µM | – | – | – | – | – | – | – | bioavailability [14]: 46%
4 | Cc1c(C(=O)Nc2ccc(F)c(F)c2)sc(N)c1C(N)=O | 80% | > 24 h | > 90% | Active | 86% | > 100 µM | 5.2 µL/min | 3.4 µL/min | < 0.1 µL/min | 11 µM (≈ 3.42 µg/mL) | > 24 h | 25 µL/min | – | Papp [13]: 24.8 ×10⁻⁶ cm/s; Papp [16]: 27.6 ×10⁻⁶ cm/s
5 | Cc1c(C(=O)Nc2ccccc2)sc(N)c1C(N)=S | – | – | – | Active | – | – | – | – | – | – | – | – | > 10 µM | CC50 at 48 h [17]: > 100 µM
6 | Cc1c(C(=O)Nc2ccccc2)sc(N)c1C(N)=O | 50% | > 24 h | > 90% | Active | 86% | > 100 µM | 4.4 µL/min | 5 µL/min | 2 µL/min | 19 µM (≈ 5.23 µg/mL) | > 24 h | 18 µL/min | 3.4 µM | bioavailability [14]: 31 to 34%; half-life at 1 µM [19]: > 24 h
7 | Cc1c(C(=O)Nc2ccc(F)c(C(F)F)c2)sc(N)c1C(N)=O | 82% | > 24 h | > 90% | Active | 89% | > 100 µM | 10 µL/min | 5.8 µL/min | 3.2 µL/min | 9.5 µM (≈ 3.26 µg/mL) | > 24 h | 22 µL/min | – | F [14]: 25%
8 | Cc1c(C(=O)Nc2ccc(F)c(Cl)c2)sc(N)c1C(N)=O | 90% | > 24 h | > 90% | Active | 94% | > 100 µM | 1.6 µL/min | 7.6 µL/min | < 0.1 µL/min | 31 µM (≈ 10.2 µg/mL) | > 24 h | 28 µL/min | 0.31 µM | –
